The source made the active and inactive calls. No rule for the calls is given here.
Legend:
Influenza B virus = experiment: Antiviral activity against Influenza B virus infected in dog MDCK cells assessed as reduction of virus-induced cytopathogenicity at 250 uM; format: functional, organism-based
In short: (§1)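 Confluent cell monolayers were infected with 100 CCID50 of virus while exposed to varying compound concentrations. Cytopathicity was scored once it was complete in untreated infected controls. EC50 was taken as the concentration that reduced virus-induced cytopathogenicity by 50%.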

Sindbis virus = experiment: Antiviral activity against Sindbis virus infected in african green monkey Vero cells assessed as reduction of virus-induced cytopathogenicity at 250 uM; format: functional, organism-based
In short: (§2)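 Confluent monolayers (HEL fibroblasts, Vero, or HeLa cells as listed) were infected with 100 CCID50 of virus in the presence of varying compound concentrations. Virus-induced cytopathicity or plaque formation was scored once cytopathicity was complete in untreated infected controls. EC50 was taken as the concentration reducing cytopathogenicity or plaque formation by 50%.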

Coxsackievirus B4 = experiment: Antiviral activity against Coxsackievirus B4 infected in african green monkey Vero cells assessed as reduction of virus-induced cytopathogenicity at 250 uM; format: functional, organism-based; in short: as §2
Feline coronavirus = experiment: Antiviral activity against Feline coronavirus infected in cat CRFK cells assessed as reduction of virus-induced cytopathogenicity at 250 uM; format: functional, organism-based
Human alphaherpesvirus 2 = experiment: Antiviral activity against Herpes simplex virus 2 G infected in human HEL cells assessed as reduction of virus-induced cytopathogenicity at 250 uM; format: functional, organism-based; conditions: strain G; in short: as §2
[1] = test system: Mammalian orthoreovirus 1; experiment: Antiviral activity against Reovirus 1 infected in african green monkey Vero cells assessed as reduction of virus-induced cytopathogenicity at 250 uM; format: functional, organism-based; in short: as §2
Human alphaherpesvirus 1 [2] = experiment: Antiviral activity against Herpes simplex virus 1 KOS infected in human HEL cells assessed as reduction of virus-induced cytopathogenicity at 250 uM; format: functional, organism-based; in short: as §2
HEL = experiment: Cytotoxicity against human HEL cells assessed as alteration of cell morphology up to 100 uM by microscopic analysis; format: cell-based
In short: (§3)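 Uninfected host-cell cultures were exposed to compound and examined by microscopy. Cytotoxicity was expressed as the minimum cytotoxic concentration (MCC) causing a microscopically detectable alteration of normal cell morphology.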

[3] = test system: Vesicular stomatitis virus; experiment: Antiviral activity against Vesicular stomatitis virus infected in human HeLa cells assessed as reduction of virus-induced cytopathogenicity at 250 uM; format: functional, organism-based; in short: as §1
Influenza A virus [4] = experiment: Antiviral activity against Influenza A virus H1N1 infected in dog MDCK cells assessed as reduction of virus-induced cytopathogenicity at 250 uM; format: functional, organism-based; in short: as §1
Vero = experiment: Cytotoxicity against african green monkey Vero cells assessed as alteration of cell morphology up to 100 uM by microscopic analysis; format: cell-based; conditions: chlorocebus sabaeus; in short: as §3
L1210 = experiment: Cytostatic activity against mouse L1210 cells assessed as inhibition of cell proliferation after 48 hrs by Coulter counter analysis; format: functional, cell-based; conditions: L1210, 48 h
In short: (§4)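 Each well received (5–7.5) × 10^4 tumor cells plus compound. L1210 cells grew 48 h and CEM and HeLa cells grew 72 h, at 37 °C in humidified CO2. Cells were then counted electronically, and IC50 was taken as the concentration inhibiting proliferation by 50%.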

Felid alphaherpesvirus 1 = experiment: Antiviral activity against Feline herpes virus infected in cat CRFK cells assessed as reduction of virus-induced cytopathogenicity at 250 uM; format: functional, organism-based
MDCK = experiment: Cytotoxicity against dog MDCK cells assessed as alteration of cell morphology up to 100 uM by microscopic analysis; format: cell-based, Canis lupus familiaris; in short: as §3
[5] = Cytotoxicity against cat CRFK cells assessed as alteration of cell morphology up to 100 uM by microscopic analysis; format: cell-based, Felis catus; in short: as §3
Human respirovirus 3 = experiment: Antiviral activity against Parainfluenza virus 3 infected in african green monkey Vero cells assessed as reduction of virus-induced cytopathogenicity at 250 uM; format: functional, organism-based; in short: as §2
Punta Toro virus = experiment: Antiviral activity against Punta Toro virus infected in african green monkey Vero cells assessed as reduction of virus-induced cytopathogenicity at 250 uM; format: functional, organism-based; in short: as §2
CCRF-CEM = experiment: Cytostatic activity against human CEM cells assessed as inhibition of cell proliferation after 72 hrs by Coulter counter analysis; format: functional, cell-based; in short: as §4
[6] = test system: Vesicular stomatitis virus; experiment: Antiviral activity against Vesicular stomatitis virus infected in human HEL cells assessed as reduction of virus-induced cytopathogenicity at 250 uM; format: functional, organism-based; in short: as §1
[7] = test system: Human immunodeficiency virus 1; experiment: Antiviral activity against Human immunodeficiency virus 1 3B infected in human CEM cells assessed as reduction of virus-induced giant cell formation at 250 uM after 4 to 5 days; format: functional, organism-based; conditions: CCRF-CEM
In short: (§5)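 CEM cells at 3 × 10^5 cells/mL were infected with HIV at 100 CCID50 per mL in the presence of compound dilutions. They were held 4–5 days at 37 °C in humidified CO2. Syncytium (giant cell) formation was scored microscopically, and EC50 was taken as the concentration inhibiting giant cell formation by 50%.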

HeLa [8] = experiment: Cytostatic activity against human HeLa cells assessed as inhibition of cell proliferation after 72 hrs by Coulter counter analysis; format: functional, cell-based; in short: as §4
Human alphaherpesvirus 1 [9] = experiment: Antiviral activity against thymidine kinase-deficient, ACV-resistant Herpes simplex virus 1 KOS infected in human HEL cells assessed as reduction of virus-induced cytopathogenicity at 250 uM; format: functional, organism-based; in short: as §1
HeLa [10] = experiment: Cytotoxicity against human HeLa cells assessed as alteration of cell morphology up to 100 uM by microscopic analysis; format: cell-based; in short: as §3
[11] = test system: Human immunodeficiency virus 2; experiment: Antiviral activity against Human immunodeficiency virus 2 ROD infected in human CEM cells assessed as reduction of virus-induced giant cell formation at 250 uM after 4 to 5 days; format: functional, organism-based; conditions: CCRF-CEM; in short: as §5
[12] = test system: Respiratory syncytial virus; experiment: Antiviral activity against Respiratory syncytial virus long infected in human HeLa cells assessed as reduction of virus-induced cytopathogenicity at 250 uM; format: functional, organism-based; in short: as §2
Influenza A virus [13] = experiment: Antiviral activity against Influenza A virus H3N2 infected in dog MDCK cells assessed as reduction of virus-induced cytopathogenicity at 250 uM; format: functional, organism-based; in short: as §1

CCOP(=O)(OCC)[C@H]1C[C@H](C(=O)Nc2ccc(Cl)cc2)ON1C (relative stereo)
inhibition (Influenza B virus): inactive
inhibition (Sindbis virus): inactive
inhibition (Coxsackievirus B4): inactive
inhibition (Feline coronavirus): inactive
inhibition (Human alphaherpesvirus 2): inactive
inhibition [1]: inactive
inhibition (Human alphaherpesvirus 1 [2]): inactive
Activity (HEL): Non-toxic
inhibition [3]: inactive
inhibition (Influenza A virus [4]): inactive
Activity (Vero): Non-toxic
IC50 (L1210): > 250 µM
inhibition (Felid alphaherpesvirus 1): inactive
Activity (MDCK): Non-toxic
Activity [5]: Non-toxic
inhibition (Human respirovirus 3): inactive
inhibition (Punta Toro virus): inactive
IC50 (CCRF-CEM): > 250 µM
inhibition [6]: inactive
inhibition [7]: inactive
IC50 (HeLa [8]): ≥ 250 µM
inhibition (Human alphaherpesvirus 1 [9]): inactive
Activity (HeLa [10]): Non-toxic
inhibition [11]: inactive
inhibition [12]: inactive
inhibition (Influenza A virus [13]): inactive

CCOP(=O)(OCC)[C@H]1C[C@H](C(=O)Nc2cccc(Br)c2)ON1C (racemic)
inhibition (Influenza B virus): inactive
inhibition (Sindbis virus): inactive
inhibition (Coxsackievirus B4): inactive
inhibition (Feline coronavirus): inactive
inhibition (Human alphaherpesvirus 2): inactive
inhibition [1]: inactive
inhibition (Human alphaherpesvirus 1 [2]): inactive
Activity (HEL): Non-toxic
inhibition [3]: inactive
inhibition (Influenza A virus [4]): inactive
Activity (Vero): Non-toxic
IC50 (L1210): > 250 µM
inhibition (Felid alphaherpesvirus 1): inactive
Activity (MDCK): Non-toxic
Activity [5]: Non-toxic
inhibition (Human respirovirus 3): inactive
inhibition (Punta Toro virus): inactive
IC50 (CCRF-CEM): ≥ 250 µM
inhibition [6]: inactive
inhibition [7]: inactive
IC50 (HeLa [8]): 180 µM
inhibition (Human alphaherpesvirus 1 [9]): inactive
Activity (HeLa [10]): Non-toxic
inhibition [11]: inactive
inhibition [12]: inactive
inhibition (Influenza A virus [13]): inactive

CCOP(=O)(OCC)[C@H]1C[C@H](C(=O)Nc2cccc(F)c2)ON1C (mixture of isomers)
inhibition (Influenza B virus): inactive
inhibition (Sindbis virus): inactive
inhibition (Coxsackievirus B4): inactive
inhibition (Feline coronavirus): inactive
inhibition (Human alphaherpesvirus 2): inactive
inhibition [1]: inactive
inhibition (Human alphaherpesvirus 1 [2]): inactive
Activity (HEL): Non-toxic
inhibition [3]: inactive
inhibition (Influenza A virus [4]): inactive
Activity (Vero): Non-toxic
IC50 (L1210): > 250 µM
inhibition (Felid alphaherpesvirus 1): inactive
Activity (MDCK): Non-toxic
Activity [5]: Non-toxic
inhibition (Human respirovirus 3): inactive
inhibition (Punta Toro virus): inactive
IC50 (CCRF-CEM): > 250 µM
inhibition [6]: inactive
inhibition [7]: inactive
IC50 (HeLa [8]): > 250 µM
inhibition (Human alphaherpesvirus 1 [9]): inactive
Activity (HeLa [10]): Non-toxic
inhibition [11]: inactive
inhibition [12]: inactive
inhibition (Influenza A virus [13]): inactive

CCOP(=O)(OCC)[C@H]1C[C@H](C(=O)Nc2ccc(C(C)=O)cc2)ON1C (mixture of isomers)
inhibition (Influenza B virus): inactive
inhibition (Sindbis virus): inactive
inhibition (Coxsackievirus B4): inactive
inhibition (Feline coronavirus): inactive
inhibition (Human alphaherpesvirus 2): inactive
inhibition [1]: inactive
inhibition (Human alphaherpesvirus 1 [2]): inactive
Activity (HEL): Non-toxic
inhibition [3]: inactive
inhibition (Influenza A virus [4]): inactive
Activity (Vero): Non-toxic
IC50 (L1210): > 250 µM
inhibition (Felid alphaherpesvirus 1): inactive
Activity (MDCK): Non-toxic
Activity [5]: Non-toxic
inhibition (Human respirovirus 3): inactive
inhibition (Punta Toro virus): inactive
IC50 (CCRF-CEM): > 250 µM
inhibition [6]: inactive
inhibition [7]: inactive
IC50 (HeLa [8]): > 250 µM
inhibition (Human alphaherpesvirus 1 [9]): inactive
Activity (HeLa [10]): Non-toxic
inhibition [11]: inactive
inhibition [12]: inactive
inhibition (Influenza A virus [13]): inactive

CCOP(=O)(OCC)[C@@H]1C[C@H](C(=O)Nc2ccc(Cl)cc2)ON1C (mixture of isomers)
inhibition (Influenza B virus): inactive
inhibition (Sindbis virus): inactive
inhibition (Coxsackievirus B4): inactive
inhibition (Feline coronavirus): inactive
inhibition (Human alphaherpesvirus 2): inactive
inhibition [1]: inactive
inhibition (Human alphaherpesvirus 1 [2]): inactive
Activity (HEL): Non-toxic
inhibition [3]: inactive
inhibition (Influenza A virus [4]): inactive
Activity (Vero): Non-toxic
IC50 (L1210): 170 µM
inhibition (Felid alphaherpesvirus 1): inactive
Activity (MDCK): Non-toxic
Activity [5]: Non-toxic
inhibition (Human respirovirus 3): inactive
inhibition (Punta Toro virus): inactive
IC50 (CCRF-CEM): ≥ 250 µM
inhibition [6]: inactive
inhibition [7]: inactive
IC50 (HeLa [8]): > 250 µM
inhibition (Human alphaherpesvirus 1 [9]): inactive
Activity (HeLa [10]): Non-toxic
inhibition [11]: inactive
inhibition [12]: inactive
inhibition (Influenza A virus [13]): inactive
